Measured values taken from ChEMBL document CHEMBL5230175, “The war on hTG2: warhead optimization in small molecule human tissue transglutaminase inhibitors” (RSC Med Chem, 2023).

Key:
[1] = biological target: T1, Protein-glutamine gamma-glutamyltransferase (Homo sapiens) (UniProt P21980); experiment: Irreversible inhibition of human recombinant tissue transglutaminase expressed in Escherichia coli using Cbz-Glu-(gamma-p-nitrophenylester)Gly (AL5) as substrate assessed as substrate hydrolysis by measuring Kinact/Ki ratio incubated for 20 mins by colorimetric analysis
T1 sequence (whole entry): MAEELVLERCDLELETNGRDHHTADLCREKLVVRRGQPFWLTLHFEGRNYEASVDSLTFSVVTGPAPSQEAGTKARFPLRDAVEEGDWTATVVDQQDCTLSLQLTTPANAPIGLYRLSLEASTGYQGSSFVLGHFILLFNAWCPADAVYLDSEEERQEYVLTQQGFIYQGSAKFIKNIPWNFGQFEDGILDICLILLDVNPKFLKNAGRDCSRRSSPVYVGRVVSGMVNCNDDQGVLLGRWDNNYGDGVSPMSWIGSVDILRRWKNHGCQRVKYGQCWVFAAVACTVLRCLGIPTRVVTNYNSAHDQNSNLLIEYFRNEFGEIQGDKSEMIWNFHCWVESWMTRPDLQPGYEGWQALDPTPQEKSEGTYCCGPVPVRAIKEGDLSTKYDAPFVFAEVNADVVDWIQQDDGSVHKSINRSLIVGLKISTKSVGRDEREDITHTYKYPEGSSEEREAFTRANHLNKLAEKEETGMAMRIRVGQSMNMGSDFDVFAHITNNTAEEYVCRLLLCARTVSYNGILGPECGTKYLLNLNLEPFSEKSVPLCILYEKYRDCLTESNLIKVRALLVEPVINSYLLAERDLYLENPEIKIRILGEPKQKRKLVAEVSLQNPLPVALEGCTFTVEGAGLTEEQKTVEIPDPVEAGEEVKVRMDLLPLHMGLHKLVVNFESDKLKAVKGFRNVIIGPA

[2] = biological target: T1, Protein-glutamine gamma-glutamyltransferase (Homo sapiens); experiment: Inhibition of human recombinant tissue transglutaminase expressed in Escherichia coli using Cbz-Glu-(gamma-p-nitrophenylester)Gly (AL5) as substrate assessed as substrate hydrolysis by measuring Kinact incubated for 20 mins by colorimetric analysis
[3] = biological target: T1, Protein-glutamine gamma-glutamyltransferase (Homo sapiens); experiment: Irreversible inhibition of human recombinant tissue transglutaminase expressed in Escherichia coli using Cbz-Glu-(gamma-p-nitrophenylester)Gly (AL5) as substrate assessed as substrate hydrolysis by measuring Kinact/Ki ratio by linear regression analysis
Outline: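 For TG2/AL5 under Kitz–Wilson conditions (100 μM AL5, pH 6.9 MOPS, 25 °C, 405 nm), kinact/KI was taken from simple linear regression of kobs against corrected inhibitor concentration at the lowest inhibitor concentrations.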

[4] = biological target: T2, Protein-glutamine gamma-glutamyltransferase (Homo sapiens, UniProt P21980); experiment: Irreversible inhibition of human recombinant tissue transglutaminase expressed in Escherichia coli using Cbz-Glu-(gamma-p-nitrophenylester)Gly (AL5) as substrate assessed as substrate hydrolysis by measuring KI incubated for 20 mins by colorimetric analysis
T2 sequence (P21980 whole entry): T1 sequence (whole entry)

[5] = biological target: T2, Protein-glutamine gamma-glutamyltransferase; experiment: Reversible inhibition of human recombinant tissue transglutaminase expressed in Escherichia coli using Cbz-Glu-(gamma-p-nitrophenylester)Gly (AL5) as substrate assessed as substrate hydrolysis by measuring Ki incubated for 20 mins by colorimetric analysis
Outline: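 For TG2 reversible inhibition, the same AL5 colorimetric assay (MOPS pH 6.9, 7.5 mM CaCl2, 0.25 μM TG2, 405 nm) was run at 100 and 50 μM AL5. Initial rates were taken over the first 10% conversion of the uninhibited control, and 1/v0 was plotted against [I] in a Dixon plot; Ki came from the intersection of the lines.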

[6] = biological target: T3, Protein-glutamine gamma-glutamyltransferase K (Homo sapiens) (UniProt P22735); experiment: Irreversible inhibition of human TG1 using Cbz-Glu-(gamma-p-nitrophenylester)Gly (AL5) as substrate assessed as substrate hydrolysis by measuring observed binding constant incubated for 100 mins by colorimetric assay
T3 sequence (whole entry): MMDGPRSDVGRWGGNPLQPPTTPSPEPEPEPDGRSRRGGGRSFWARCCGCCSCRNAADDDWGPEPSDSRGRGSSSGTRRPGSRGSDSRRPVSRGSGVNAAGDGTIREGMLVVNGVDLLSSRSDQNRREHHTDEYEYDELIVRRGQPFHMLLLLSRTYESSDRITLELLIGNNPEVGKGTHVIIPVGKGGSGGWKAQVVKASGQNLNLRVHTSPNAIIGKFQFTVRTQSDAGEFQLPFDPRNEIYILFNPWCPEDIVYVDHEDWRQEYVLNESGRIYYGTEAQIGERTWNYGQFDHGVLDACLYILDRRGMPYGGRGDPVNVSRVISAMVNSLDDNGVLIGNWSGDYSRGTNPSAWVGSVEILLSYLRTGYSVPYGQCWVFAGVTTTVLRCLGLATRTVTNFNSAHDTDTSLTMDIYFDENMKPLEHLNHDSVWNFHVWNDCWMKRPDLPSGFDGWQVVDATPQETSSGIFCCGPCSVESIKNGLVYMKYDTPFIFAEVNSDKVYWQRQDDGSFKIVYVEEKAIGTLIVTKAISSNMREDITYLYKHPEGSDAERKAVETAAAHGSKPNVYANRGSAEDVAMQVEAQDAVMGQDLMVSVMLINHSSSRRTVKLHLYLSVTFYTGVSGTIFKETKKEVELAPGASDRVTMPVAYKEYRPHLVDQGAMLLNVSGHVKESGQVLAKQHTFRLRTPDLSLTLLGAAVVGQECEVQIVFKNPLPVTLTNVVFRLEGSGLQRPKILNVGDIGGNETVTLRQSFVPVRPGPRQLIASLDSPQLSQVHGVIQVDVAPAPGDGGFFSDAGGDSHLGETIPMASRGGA

[7] = Ratio of Kinact/Ki for inhibition of human tissue transglutaminase assessed as substrate hydrolysis to corrected second order rate constant (K2 corrected) for GSH reactivity in aqueous buffer assessed as GSH adduct formation; assay type: physicochemical
[8] = biological target: T1, Protein-glutamine gamma-glutamyltransferase (Homo sapiens); experiment: Irreversible inhibition of human TG2 using Cbz-Glu-(gamma-p-nitrophenylester)Gly (AL5) as substrate assessed as substrate hydrolysis by measuring observed binding constant incubated for 20 mins by colorimetric assay
[9] = Metabolic stability in human whole blood assessed as half-life at 1 to 5 uM measured upto 120 mins by LC-MS/MS analysis; assay type: ADME, tissue-based; conditions: dose 1-5 µM
Outline: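 Pooled human whole blood (K3-EDTA) was spiked to 1 or 5 μM compound. Aliquots taken at 0, 15, 30, 60 and 120 min were quenched in acetonitrile with 0.1% formic acid and internal standard, then analysed by LC-MS/MS. Percent parent remaining is the peak-area ratio versus T = 0; half-life comes from an exponential decay fit.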

[10] = biological target: T4, Coagulation factor XIII A chain (Homo sapiens) (UniProt P00488); experiment: Reversible inhibition of human factor XIIIa using peptidic FRET-quenched probe A101 as substrate by fluorescence based assay relative to control; conditions: concentration not given here
T4 sequence (whole entry): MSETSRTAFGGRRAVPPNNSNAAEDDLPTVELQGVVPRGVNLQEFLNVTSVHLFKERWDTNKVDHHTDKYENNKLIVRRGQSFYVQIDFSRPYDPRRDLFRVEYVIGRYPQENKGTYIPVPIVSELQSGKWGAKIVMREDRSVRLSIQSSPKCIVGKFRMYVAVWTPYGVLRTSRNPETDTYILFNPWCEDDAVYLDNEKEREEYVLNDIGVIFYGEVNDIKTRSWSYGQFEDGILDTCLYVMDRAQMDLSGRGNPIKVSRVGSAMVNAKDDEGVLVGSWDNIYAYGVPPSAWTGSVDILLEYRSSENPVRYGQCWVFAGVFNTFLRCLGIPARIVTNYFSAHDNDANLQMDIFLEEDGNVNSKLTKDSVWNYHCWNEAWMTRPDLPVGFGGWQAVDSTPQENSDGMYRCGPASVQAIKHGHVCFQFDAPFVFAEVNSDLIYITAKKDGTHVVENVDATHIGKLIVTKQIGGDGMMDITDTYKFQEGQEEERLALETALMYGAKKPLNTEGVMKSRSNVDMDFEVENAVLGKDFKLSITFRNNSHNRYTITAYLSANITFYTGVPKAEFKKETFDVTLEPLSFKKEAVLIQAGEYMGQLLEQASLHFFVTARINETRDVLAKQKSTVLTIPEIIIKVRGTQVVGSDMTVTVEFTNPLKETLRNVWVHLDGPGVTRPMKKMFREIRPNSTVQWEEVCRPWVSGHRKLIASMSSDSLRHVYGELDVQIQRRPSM

[11] = Metabolic stability in pooled cryopreserved human hepatocytes assessed as half-life at 1 uM measured upto 120 mins by LC-MS/MS analysis; assay type: ADME, cell-based, Hepatocyte
Outline: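 Samples were taken at 0, 5, 15, 30, 60 and 120 min, acetonitrile-quenched with internal standard, and analysed by LC-MS/MS. Half-life came from exponential decay of the parent/IS ratio relative to T = 0.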

[12] = GSH reactivity in aqueous buffer assessed as GSH adduct formation by measuring corrected intrinsic second order rate constant (K2 corrected) by HPLC analysis; assay type: physicochemical
Outline: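 GSH stock diluted to final 15 mM in aqueous buffer (pH 8.0 used, 7.4 too slow), reaction started with inhibitor at final 0.5 mM, 2% v/v DMSO. Incubated at 22 °C and aliquots taken over at least 5–6 half-lives. HPLC with UV 214/254 nm tracked adduct growth and inhibitor loss, fitted mono-exponentially to give pseudo-first-order kobs. kobs was divided by [thiol] and then by the thiolate fraction (pKa 8.7) to give kcorr2. Run in duplicate.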

C=C(F)C(=O)NCC(=O)N1CCN(C(=O)C23CC4CC(CC(C4)C2)C3)CC1
Ratio [1]: 30.4 10^3/M/min
Kinact [2]: 1.17 min⁻¹
Ratio [3]: 28.5 10^3/M/min
Ki [4]: 38.4 µM

C/C=C/C(=O)NCC(=O)N1CCN(C(=O)C23CC4CC(CC(C4)C2)C3)CC1
Ratio [1]: 8.3 10^3/M/min
Ratio [3]: 6.7 10^3/M/min
Ki [4]: 61.8 µM

O=C(CN=C=S)N1CCN(C(=O)C23CC4CC(CC(C4)C2)C3)CC1
Ratio [1]: 26.3 10^3/M/min
Kinact [2]: 0.23 min⁻¹
Ratio [3]: 17.7 10^3/M/min
Ki [4]: 8.83 µM

C=C(C(=O)NCC(=O)N1CCN(C(=O)C23CC4CC(CC(C4)C2)C3)CC1)C(F)(F)F
Ratio [1]: 171 10^3/M/min
Kinact [2]: 5.22 min⁻¹
Ratio [3]: 209 10^3/M/min
Ki [4]: 30.6 µM

C#CC(=O)NCC(=O)N1CCN(C(=O)C23CC4CC(CC(C4)C2)C3)CC1
Ratio [1]: 97.5 10^3/M/min
Kinact [2]: 6.83 min⁻¹
Ratio [3]: 87.7 10^3/M/min
Ki [4]: 70.1 µM

CC(=O)C(=O)NCC(=O)N1CCN(C(=O)C23CC4CC(CC(C4)C2)C3)CC1
Ki [5]: 154 µM

[N-]=[N+]=CC(=O)NCC(=O)N1CCN(C(=O)C23CC4CC(CC(C4)C2)C3)CC1
Ratio [1]: 107 10^3/M/min
Kinact [2]: 2.82 min⁻¹
Ratio [3]: 95 10^3/M/min
Ki [4]: 26.3 µM

C[S+]([O-])CCCCN=C=S (configuration not stated) [SULFORAPHANE]
Kinact [2]: 0.27 min⁻¹
Ki [4]: 366 µM

C=C(Cl)C(=O)NCC(=O)N1CCN(C(=O)C23CC4CC(CC(C4)C2)C3)CC1
K [6]: 0.022 min⁻¹
Ratio [7]: 0.053
K [8]: 0.509 min⁻¹
Ratio [1]: 3130 10^3/M/min
half-life at up to 5 µM [9]: 0.533 h
inhibition [10]: 76%
half-life at 1 µM [11]: 1.53 h
Kinact [2]: 7.28 min⁻¹
Ratio [3]: 3140 10^3/M/min
K [12]: 59.387 10^-3/M/min
Ki [4]: 2.32 µM

O=C(NCC(=O)N1CCN(C(=O)C23CC4CC(CC(C4)C2)C3)CC1)C(F)Cl (configuration not stated)
Ratio [1]: 17.8 10^3/M/min
Kinact [2]: 1.57 min⁻¹
Ratio [3]: 16 10^3/M/min
Ki [4]: 88.5 µM

C=C(Br)C(=O)NCC(=O)N1CCN(C(=O)C23CC4CC(CC(C4)C2)C3)CC1
K [6]: 0.018 min⁻¹
K [8]: 0.497 min⁻¹
Ratio [1]: 2410 10^3/M/min
Kinact [2]: 4.69 min⁻¹
Ratio [3]: 2320 10^3/M/min
Ki [4]: 1.95 µM
